Laboratory results reported in ChEMBL document CHEMBL3286396, “Discovery and Synthesis of C-Nucleosides as Potential New Anti-HCV Agents” (ACS Med Chem Lett, 2014).

Assays:
Hepatocyte [1] = assay: Drug anabolism in rat hepatocytes assessed as monophosphate level at 10 uM after 24 hrs measured per million cells by mass spectrometer analysis; assay type: ADME, cell-based
[2] = Inhibition of C-terminal His6-tagged and C-terminal 21 amino acids truncated Hepatitis C virus genotype 5a SA13 NS5B RNA-dependent RNA polymerase activity using polyU or polyC RNA as template by microbeta plate reader analysis
Hepatocyte [3] = assay: Drug anabolism in human hepatocytes assessed as diphosphate level at 10 uM after 24 hrs measured per million cells by mass spectrometer analysis; assay type: ADME, cell-based
Hepatitis C virus [4] = assay: Antiviral activity against Hepatitis C virus genotype 1b infected in human HuH7 cells assessed as inhibition of subgenomic replicon RNA replication after 72 hrs by luciferase reporter assay; assay type: functional, cell-based, Hepacivirus hominis; conditions: Huh-7, 72 h
[5] = Mitochondrial toxicity in human HepG2 cells assessed as increase in lactate production up to 10 uM measured for 14 days; assay type: cell-based, Mitochondria; conditions: hepg2, 336 h
[6] = Total clearance in Sprague-Dawley rat at 2 mg/kg, iv and 5 mg/kg, po by WinNonlin non-compartmental analysis; assay type: ADME, organism-based; conditions: in vivo
How it was run: (§1)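 PK study animals were male Sprague–Dawley rats.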

Hepatitis C virus [7] = assay: Antiviral activity against Hepatitis C virus genotype 6a infected in human HuH7 cells assessed as inhibition of subgenomic replicon RNA replication after 72 hrs by luciferase reporter assay; assay type: functional, cell-based, Hepacivirus hominis; conditions: Huh-7, 72 h
Salmonella typhimurium = assay: Genotoxicity in Salmonella typhimurium by Ames test; assay type: toxicity, organism-based; conditions: salmonella enterica subsp. enterica serovar typhimurium
[8] = Total clearance in cynomolgus monkey at 2 mg/kg, iv and 5 mg/kg, po by WinNonlin non-compartmental analysis; assay type: ADME, organism-based, Macaca fascicularis; conditions: in vivo
Hepatocyte [9] = assay: Drug anabolism in human hepatocytes assessed as monophosphate level at 10 uM after 24 hrs measured per million cells by mass spectrometer analysis; assay type: ADME, cell-based
[10] = Cytotoxicity in rat kidney fibroblasts; design: species or system Fibroblast
[11] = Inhibition of N-terminal His6-tagged Hepatitis C virus genotype 1b isolate Con1 NS5B RNA-dependent RNA polymerase activity by plate reader analysis
[12] = Drug anabolism in dog hepatocytes assessed as triphosphate level at 10 uM after 24 hrs measured per million cells by mass spectrometer analysis; assay type: ADME, cell-based, Canis lupus familiaris, Hepatocyte
Hepatitis C virus [13] = assay: Antiviral activity against Hepatitis C virus genotype 2b infected in human HuH7 cells assessed as inhibition of subgenomic replicon RNA replication after 72 hrs by luciferase reporter assay; assay type: functional, cell-based, Hepacivirus hominis; conditions: Huh-7, 72 h
[14] = Cmax in Sprague-Dawley rat at 5 mg/kg, po by WinNonlin non-compartmental analysis; assay type: ADME, organism-based; design: dose 5 mg/kg, route oral; conditions: in vivo; how it was run: as §1
[15] = Cmax in cynomolgus monkey at 5 mg/kg, po by WinNonlin non-compartmental analysis; assay type: ADME, organism-based, Macaca fascicularis; design: dose 5 mg/kg, route oral; conditions: in vivo
[16] = Inhibition of C-terminal His6-tagged and C-terminal 21 amino acids truncated Hepatitis C virus genotype 7a QC69 NS5B RNA-dependent RNA polymerase activity using polyU or polyC RNA as template by microbeta plate reader analysis; design: species or system Hepacivirus hominis
Hepatitis C virus [17] = assay: Antiviral activity against Hepatitis C virus genotype 3a infected in human HuH7 cells assessed as inhibition of subgenomic replicon RNA replication after 72 hrs by luciferase reporter assay; assay type: functional, cell-based, Hepacivirus hominis; conditions: Huh-7, 72 h
[18] = Cmax in Beagle dog at 5 mg/kg, po by WinNonlin non-compartmental analysis; assay type: ADME, organism-based, Canis lupus familiaris; design: dose 5 mg/kg, route oral; conditions: in vivo
[19] = Inhibition of C-terminal His6-tagged and C-terminal 21 amino acids truncated Hepatitis C virus genotype 3a VRL-69 NS5B RNA-dependent RNA polymerase activity using polyU or polyC RNA as template by microbeta plate reader analysis; design: species or system Hepatitis C virus subtype 3a
Rattus norvegicus = assay: Toxicity in rat assessed as animal death up to 400 mg/kg, po administered as single dose; assay type: organism-based; design: dose 400 mg/kg, route oral; conditions: in vivo
[20] = Inhibition of C-terminal His6-tagged and C-terminal 21 amino acids truncated Hepatitis C virus genotype 1a H77 NS5B RNA-dependent RNA polymerase activity using polyU or polyC RNA as template by microbeta plate reader analysis; design: species or system Hepatitis C virus (isolate H77)
[21] = Drug anabolism in dog hepatocytes assessed as monophosphate level at 10 uM after 24 hrs measured per million cells by mass spectrometer analysis; assay type: ADME, cell-based, Canis lupus familiaris, Hepatocyte
Hepatocyte [22] = assay: Drug anabolism in rat hepatocytes assessed as diphosphate level at 10 uM after 24 hrs measured per million cells by mass spectrometer analysis; assay type: ADME, cell-based
[23] = Total clearance in Beagle dog at 2 mg/kg, iv and 5 mg/kg, po by WinNonlin non-compartmental analysis; assay type: ADME, organism-based, Canis lupus familiaris; conditions: in vivo
Hepatocyte [24] = assay: Drug anabolism in rat hepatocytes assessed as compound level at 10 uM after 24 hrs measured per million cells by mass spectrometer analysis; assay type: ADME, cell-based
Hepatitis C virus [25] = assay: Antiviral activity against Hepatitis C virus genotype 4a infected in human HuH7 cells assessed as inhibition of subgenomic replicon RNA replication after 72 hrs by luciferase reporter assay; assay type: functional, cell-based, Hepacivirus hominis; conditions: Huh-7, 72 h
[26] = Volume of distribution at steady state in cynomolgus monkey at 2 mg/kg, iv and 5 mg/kg, po by WinNonlin non-compartmental analysis; assay type: ADME, organism-based, Macaca fascicularis; conditions: in vivo, read-out: Vdss
[27] = Volume of distribution at steady state in Beagle dog at 2 mg/kg, iv and 5 mg/kg, po by WinNonlin non-compartmental analysis; assay type: ADME, organism-based, Canis lupus familiaris; conditions: in vivo, read-out: Vdss
Hepatocyte [28] = assay: Drug anabolism in human hepatocytes assessed as compound level at 10 uM after 24 hrs measured per million cells by mass spectrometer analysis; assay type: ADME, cell-based
Hepatocyte [29] = assay: Drug anabolism in human hepatocytes assessed as triphosphate level at 10 uM after 24 hrs measured per million cells by mass spectrometer analysis; assay type: ADME, cell-based
[30] = Drug anabolism in human HuH7 cells assessed as diphosphate level at 10 uM after 24 hrs measured per million cells by mass spectrometer analysis; assay type: ADME, cell-based; conditions: huh-7, 24 h
[31] = Drug anabolism in human HuH7 cells assessed as compound level at 10 uM after 24 hrs measured per million cells by mass spectrometer analysis; assay type: ADME, cell-based; conditions: huh-7, 24 h
[32] = Cytotoxicity in rat liver epithelial cells; assay type: cell-based, Epithelial cell
[33] = Inhibition of erythroid progenitor proliferation in human bone marrow cells up to 100 uM; assay type: cell-based; conditions: bone marrow cell
[34] = Volume of distribution at steady state in Sprague-Dawley rat at 2 mg/kg, iv and 5 mg/kg, po by WinNonlin non-compartmental analysis; assay type: ADME, organism-based; conditions: in vivo, read-out: Vdss
How it was run: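 Pharmacokinetics were determined in male Sprague–Dawley rats.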

[35] = Drug anabolism in dog hepatocytes assessed as diphosphate level at 10 uM after 24 hrs measured per million cells by mass spectrometer analysis; assay type: ADME, cell-based, Canis lupus familiaris, Hepatocyte
[36] = Mitochondrial toxicity in human HepG2 cells assessed as decrease in mitochondrial DNA content up to 10 uM measured for 14 days; assay type: cell-based, Mitochondria; conditions: hepg2, 336 h
Hepatitis C virus [37] = assay: Antiviral activity against Hepatitis C virus genotype 5a infected in human HuH7 cells assessed as inhibition of subgenomic replicon RNA replication after 72 hrs by luciferase reporter assay; assay type: functional, cell-based, Hepacivirus hominis; conditions: Huh-7, 72 h
[38] = Cytotoxicity against human HuH7 cells by MTT assay; assay type: cell-based, Huh-7
How it was run: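 Huh-7-derived HCV replicon cell lines were used, with MTT as the vital dye read-out.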

Hepatitis C virus [39] = assay: Antiviral activity against Hepatitis C virus genotype 2a infected in human HuH7 cells assessed as inhibition of subgenomic replicon RNA replication after 72 hrs by luciferase reporter assay; assay type: functional, cell-based, Hepacivirus hominis; conditions: Huh-7, 72 h
Hepatocyte [40] = assay: Drug anabolism in rat hepatocytes assessed as triphosphate level at 10 uM after 24 hrs measured per million cells by mass spectrometer analysis; assay type: ADME, cell-based
Hepatitis C virus [41] = assay: Antiviral activity against Hepatitis C virus genotype 1a infected in human HuH7 cells assessed as inhibition of subgenomic replicon RNA replication after 72 hrs by luciferase reporter assay; assay type: functional, cell-based, Hepacivirus hominis; conditions: subtype 1a, Huh-7, 72 h
[42] = Cytotoxicity in rat heart myoblasts; design: species or system Myoblast
[43] = Drug anabolism in dog hepatocytes assessed as compound level at 10 uM after 24 hrs measured per million cells by mass spectrometer analysis; assay type: ADME, cell-based, Canis lupus familiaris, Hepatocyte
[44] = Inhibition of C-terminal His6-tagged and C-terminal 21 amino acids truncated Hepatitis C virus genotype 2a JFH-1 NS5B RNA-dependent RNA polymerase activity using polyU or polyC RNA as template by microbeta plate reader analysis; design: species or system Hepatitis C virus JFH-1
[45] = Drug anabolism in human HuH7 cells assessed as triphosphate level at 10 uM after 24 hrs measured per million cells by mass spectrometer analysis; assay type: ADME, cell-based; conditions: huh-7, 24 h
[46] = Drug anabolism in human HuH7 cells assessed as monophosphate level at 10 uM after 24 hrs measured per million cells by mass spectrometer analysis; assay type: ADME, cell-based; conditions: huh-7, 24 h
[47] = Inhibition of myeloid progenitor proliferation in human bone marrow cells up to 100 uM; assay type: cell-based; conditions: bone marrow cell

## C[C@@]1(O)[C@H](O)[C@@H](CO)O[C@H]1c1ccc2c(N)ncnn12
Hepatocyte [1]
  Drug metabolism: 7.3 pmol
[2]
  IC50: 480 nM
Hepatocyte [3]
  Drug metabolism: 40.5 pmol
Hepatitis C virus [4]
  EC50: 1600 nM
[5]
  Activity: Non-toxic
[6]
  clearance: 18.8 mL/min/kg
Hepatitis C virus [7]
  EC50: 1000 nM
Salmonella typhimurium
  Activity: Non-toxic
[8]
  clearance: 20.5 mL/min/kg
Hepatocyte [9]
  Drug metabolism: 27.6 pmol
[10]
  CC50: > 250000 nM
[11]
  IC50: 370 nM
[12]
  Drug metabolism: 51.2 pmol
Hepatitis C virus [13]
  EC50: 410 nM
[14]
  Cmax: 2380 nM
[15]
  Cmax: 820 nM
[16]
  IC50: 810 nM
Hepatitis C virus [17]
  EC50: 420 nM
[18]
  Cmax: 8360 nM
[19]
  IC50: 500 nM
Rattus norvegicus
  Activity: Toxic
[20]
  IC50: 570 nM
[21]
  Drug metabolism: 7 pmol
Hepatocyte [22]
  Drug metabolism: 9.7 pmol
[23]
  clearance: 11.4 mL/min/kg
Hepatocyte [24]
  Drug metabolism: 16.9 pmol
Hepatitis C virus [25]
  EC50: 880 nM
[26]
  Vd: 2.43 L/kg
[27]
  Vd: 5.22 L/kg
Hepatocyte [28]
  Drug metabolism: 46.2 pmol
Hepatocyte [29]
  Drug metabolism: 487 pmol
[30]
  Drug metabolism: 0.53 pmol
[31]
  Drug metabolism: 31.8 pmol
[32]
  CC50: 190000 nM
[33]
  Activity: Non-toxic
[34]
  Vd: 4.19 L/kg
[35]
  Drug metabolism: 8.3 pmol
[36]
  Activity: Non-toxic
Hepatitis C virus [37]
  EC50: 820 nM
[38]
  CC50: > 100000 nM
Hepatitis C virus [39]
  EC50: 630 nM
Hepatocyte [40]
  Drug metabolism: 49.9 pmol
Hepatitis C virus [41]
  EC50: 760 nM
[42]
  CC50: > 250000 nM
[43]
  Drug metabolism: 29.7 pmol
[44]
  IC50: 390 nM
[45]
  Drug metabolism: 9.33 pmol
[46]
  Drug metabolism: 3.36 pmol
[47]
  Activity: Non-toxic
